Apaf-1 act – activators of human Apaf-1 apoptosome; activity change, negative = activation, % at 20 µM; O14727; Apaf-1 apoptosome caspase-3 activation, DEVD-Rh110 fluorescence; active compounds read low; 330,000 tested, 0.31% active;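 active means activity change at or below -40% at 20 µM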
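Material: reconstituted apoptosome of Apaf-1, cytochrome c, caspase-9, procaspase-3; times: 30 min preincubation, 50 min reaction, room temperature; measured by: fluorescence, 540 nm emission, 480 nm excitation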
Rh110 act interf – Rh110 signal interference in Apaf-1 activator counter-screen | shares compounds with Apaf-1 act | Rh110 fluorescence interference, quenched caspase reaction, Ex480/Em540 | fluorescence interference (activity change), % at 20 µM, hits read low | 980 tested, under 10 active | AID 504616;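 active means mean activity change at or below -40% when tested at 20 µM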
Apaf-1 act conf2 – Apaf-1 (human) activation, single-dose confirmed; shares compounds with Apaf-1 act; reconstituted apoptosome caspase-3 activity, DEVD-Rh110 fluorescence; active compounds read low; activity change, negative = activation, % at 20 µM; 980 tested, 5% active; AID 504617;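 active means mean activity change at or below -40%, meaning activation of 40% or more, at 20 µM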
The depositor's hits bear a star; . = not tested or not shown. Not all results are given here.

SMILES	Apaf-1 act	Rh110 act interf	Apaf-1 act conf2
O=S(=O)(NCC(c1ccccc1)N1CCNCC1)c1ccc(Cl)cc1 (stereo unspecified)	42.8	.	.
CC(C)C(=O)Nc1ccc2nn(-c3ccc(F)cc3)nc2c1	-95.1*	16.7	14.6
O=C1c2ccccc2C(=O)C12OC2c1cccc2ccccc12 (stereo unspecified)	94.5	.	.
O=C(CCCCCn1c(=O)[nH]c2ccsc2c1=O)N1CCN(C2CCCCC2)CC1	-386.7*	-0.1	1.7
N#Cc1c(N)sc(=S)c2c1CCN(Cc1ccccc1)C2	95.5	.	.
Oc1ccc(/C=N/N2CCCCC2)c(O)c1O	69.6	.	.
O=C(O)c1ccccc1-c1ccc(/C=c2\sc3nc4cc(Br)cnc4n3c2=O)o1	72.2	.	.
Cc1noc(C)c1C(=O)OC(C(=O)NC1CCCC1)c1ccc(F)cc1 (stereo unspecified)	-51.9*	7.0	5.2
Cc1c(C#N)c(=O)oc2ccc3ccccc3c12	-97.5*	.	.
Cc1ccc(SCC(=O)OCC(=O)NCCNC(=O)COC(=O)CSc2ccc(C)c(C)c2)cc1C	40.1	.	.
CCCCCCCCCCCCCCCC[N+](C)(C)CC	87.5	.	.
C#CCOCCOCCOCCNc1nc(N2CCN(C(=O)[C@H]([C@@H](C)CC)n3cc([C@@H](N)CO)nn3)CC2)nc(N2CCN(C(=O)[C@H](Cc3cc4ccccc4[nH]3)n3cc([C@@H](N)Cc4ccc(O)cc4)nn3)CC2)n1	56.6	.	.
COc1ccc(S(=O)(=O)N2CCCCCC2)cc1C(=O)N(C)CCOc1ccccc1	54.8	.	.
COC(=O)c1ccccc1NC1=C/C(=N\S(=O)(=O)c2ccc(C(=O)O)cc2)c2ccccc2C1=O	95.2	.	.
COc1ccc(-c2cc(C(F)(F)F)n3ncc(C(=O)NCC4CCCO4)c3n2)cc1OC (stereo unspecified)	-495.9*	.	.
C#CCOCCOCCOCCNc1nc(N2CCN(C(=O)C([C@@H](C)O)n3cc([C@@H](N)CCCCN)nn3)CC2)nc(N2CCN(C(=O)[C@H](CCCCN)n3cc([C@@H](N)CC(N)=O)nn3)CC2)n1 (stereo partly specified)	51.1	.	.
COc1ccccc1N1CCN(C(c2cccs2)C(C)NS(=O)(=O)c2ccccc2)CC1 (stereo unspecified)	55.4	.	.
Nc1cccc2nsnc12	67.7	.	.
O=S(=O)(c1ccc2nc(-c3ccco3)c(-c3ccco3)nc2c1)N1CCOCC1	77.3	.	.
CCCCNC1=CC(=O)C(=O)c2ccccc21	95.5	.	.
CCN1/C(=C/c2ccc3cc(C)ccc3[n+]2CC)Sc2ccc3sccc3c21	62.2	.	.
CC(Oc1ccc(Br)cc1)C(=O)NCC(C)(C)N1CCOCC1 (stereo unspecified)	47.4	.	.
CCc1nn(CCCC(=O)NCc2ccccc2Br)c(=O)c2cc3occc3n12	46.4	.	.
COc1ccc(C2CC(=O)c3cnc(NC(=O)c4ccco4)nc3C2)cc1 (stereo unspecified)	-138.6*	-7.0	6.4
O=C(c1ccc(S(=O)(=O)N2CCCC2)cc1)N(c1ccc(F)cc1)C1C=CS(=O)(=O)C1 (stereo unspecified)	-313.5*	2.9	11.0
SMILES	Apaf-1 act	Rh110 act interf	Apaf-1 act conf2
N#Cc1ccc(C23CC4(C2)[C@H](CN(CC2CCCCC2)[C@@H]4c2ccccc2)C3c2ccc(C(F)(F)F)cc2)cc1 (stereo partly specified)	42.3	.	.
Cc1ccccc1-c1cc2c(nn1)-c1ccccc1C2=O	97.1	.	.
O=C(c1ccco1)[C@@H]1[C@@H]2C(=O)N(c3ccc(F)cc3)C(=O)[C@@H]2C2c3ccccc3C=CN21 (stereo partly specified)	82.5	.	.
Cc1ccc(-n2nc3ccc(NC(=O)C(C)C)cc3n2)cc1	-151.8*	4.6	7.2
CCN1CCc2c(sc(NC(=O)c3ccc(C(=O)c4ccccc4)cc3)c2C(N)=O)C1	43.6	.	.
CCOc1ccc(OCC(=O)OCn2c(SC)nnc(C)c2=O)cc1	-75.9*	-1.8	3.0
N=C1CCC(=N)c2c1c(O)c1ccccc1c2O	77.4	.	.
Cc1cccc(C)c1N1CCN(c2n[nH]c(N)n2)CC1	-59.7*	3.3	18.9
CCOc1ccc(S(=O)(=O)N(CC(=O)N2CCc3ccccc32)Cc2ccco2)cc1	-307.1*	7.9	10.6
CCN(CC)C(=O)C(=O)c1c(-c2ccccc2)[nH]c2ccccc12	-509.5*	10.1	16.6
CCN(CC)c1ccc(N=Cc2ccccc2[N+](=O)[O-])cc1	62.0	.	.
